The term IC50 denotes the concentration needed to halve the response being measured.

The source of these data is ChEMBL document CHEMBL2434884, “Natural product derived antiprotozoal agents: synthesis, biological evaluation, and structure-activity relationships of novel chromene and chromane derivatives” (J Med Chem, 2013).

One data set concerns Leishmania donovani. Nature of the data set: Antiprotozoal activity against axenic amastigote form of Leishmania donovani MHOM/ET/67/L82 assessed as parasite growth inhibition. It counts as functional, organism-based.
In data set [1] the test system is Trypanosoma brucei rhodesiense. Briefly: Antiprotozoal activity against trypomastigote form of Trypanosoma brucei rhodesiense STIB 900 assessed as parasite growth inhibition. The format is functional, organism-based.
A short description of data set [2]: Selectivity index, ratio of IC50 for rat L6 cells to ratio of IC50 for chloroquine/pyrimethamine-resistant erythrocytic form of Plasmodium falciparum K1. It counts as toxicity, cell-based. Conditions: read-out: Selectivity Index.
Data set [3] in a line: Selectivity index, ratio of IC50 for rat L6 cells to ratio of IC50 for axenic amastigote form of Leishmania donovani MHOM/ET/67/L82. The format is toxicity, cell-based. To be noted: read-out: Selectivity Index.
The test system of the next data set is Leishmania tarentolae. Briefly: Antiprotozoal activity against promastigote form of Leishmania tarentolae P10 assessed as parasite growth inhibition after 48 hrs by MTT assay. It counts as functional, organism-based. To be noted: P10, 48 h. An outline of the steps:
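Promastigotes of nonpathogenic lizard-infecting L. tarentolae strain P10, cultured in hemin-supplemented BHI medium; IC50 determined.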

A short description of data set [4]: Selectivity index, ratio of IC50 for rat L6 cells to ratio of IC50 for trypomastigote form of Trypanosoma brucei rhodesiense STIB 900. The format is toxicity, cell-based. Conditions: read-out: Selectivity Index.
In the next data set the test system is Plasmodium falciparum. Briefly: Antiprotozoal activity against chloroquine/pyrimethamine-resistant erythrocytic form of Plasmodium falciparum K1 assessed as parasite growth inhibition. It counts as functional, organism-based.
The subject of another data set is L6. Briefly: Cytotoxicity against rat L6 cells. The format is cell-based. An outline of the steps:
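L6 rat skeletal myoblasts; cytotoxicity IC50 determined at the Swiss Tropical and Public Health Institute by an earlier standard protocol.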

The subject of another data set is Trypanosoma cruzi. Briefly: Antiprotozoal activity against intracellular amastigote form of Trypanosoma cruzi Tulahuen C4 assessed as parasite growth inhibition. The format is functional, organism-based.

As for `COc1cc2c(cc1C(C)NCCCCc1ccccc1)C=CC(C)(C)O2` (centres undefined), the IC50 in the data set on Leishmania donovani was determined as 71.7 µM; in data set [1] it was 3.15 µM; in the data set on Leishmania tarentolae it was 0.77 µM; in the data set with Plasmodium falciparum it was 1.41 µM; in the data set with L6 it was 4.73 µM; in the data set on Trypanosoma cruzi it was 4.19 µM. The selectivity ratio is 3.35 in data set [2], 0.07 in [3] and 1.5 in data set [4].

Regarding `CCCCNC(C)c1cc2c(cc1OC)OC(C)(C)CC2` (centres undefined), the IC50 was 10.8 µM in the data set with Leishmania donovani; 7.82 µM in data set [1]; 3.22 µM with Plasmodium falciparum; 59 µM with L6; 38.4 µM in the data set with Trypanosoma cruzi. The selectivity ratio in [2] worked out at 18.3; in data set [3], 5.5; in data set [4] it was 7.54.

On to `CCNC(C)c1cc2c(cc1OC)OC(C)(C)C=C2` (centres undefined), for which the 50% inhibitory concentration (IC50) in the data set with Leishmania donovani stood at 365 µM; in data set [1] it was 22.8 µM; in the data set with Leishmania tarentolae, 8.76 µM; in the data set on Plasmodium falciparum, 8.12 µM; in the data set on L6, 176 µM; in the data set on Trypanosoma cruzi, 91.5 µM. In addition, the selectivity ratio in data set [2] worked out at 22; in data set [3] it was 0.48; in data set [4], 7.71.

Regarding `COc1cc2c(cc1C(C)N[C@H](C)c1ccccc1)C=CC(C)(C)O2` (some centres undefined), the half-inhibitory concentration (IC50) in data set [1] is 2.02 µM; in the data set on Leishmania tarentolae it was 8.61 µM; with Plasmodium falciparum, 0.72 µM; in the data set on L6 it was 15.9 µM. Further, the selectivity ratio in data set [2] was found to be 22.1; in data set [4], 7.85.

With `COc1cc2c(cc1C(C)OC/C=C/c1ccccc1)C=CC(C)(C)O2` (centres undefined), the IC50 is 23 µM in the data set with Leishmania donovani; 94.7 µM in data set [1]; 0.86 µM in the data set with Leishmania tarentolae; 64.4 µM with L6; 73 µM in the data set with Trypanosoma cruzi. Moreover, the selectivity ratio in data set [3] worked out at 2.8; in [4] it was 0.68.

As for `CCCCNC(C)c1cc2c(cc1OC)OC(C)(C)C=C2` (centres undefined), the concentration for half-maximal inhibition (IC50) in data set [1] turned out to be 8.19 µM; with Leishmania tarentolae, 6.25 µM; in the data set with Plasmodium falciparum, 4.18 µM; with L6, 52.5 µM; with Trypanosoma cruzi, 25.2 µM. Further, the selectivity ratio in data set [2] was found to be 12.6; in data set [4], 6.41.

For the molecule `COc1cc2c(cc1C(C)NC/C=C/c1ccccc1)C=CC(C)(C)O2` (centres undefined), the 50% inhibitory concentration (IC50) worked out at 62.4 µM in the data set with Leishmania donovani; 5.84 µM in data set [1]; 3.26 µM in the data set on Leishmania tarentolae; 4.41 µM with Plasmodium falciparum; 14.6 µM with L6; 8.13 µM in the data set on Trypanosoma cruzi. In addition, the selectivity ratio in data set [2] amounted to 3.32; in data set [3], 0.23; in [4] it was 2.5.

In the case of `COc1cc2c(cc1C(C)N[C@@H](C)c1ccccc1)C=CC(C)(C)O2` (some centres undefined), the IC50 in data set [1] was 5.1 µM; in the data set on Leishmania tarentolae, 9.01 µM; in the data set on Plasmodium falciparum, 0.37 µM; in the data set with L6 it was 16.5 µM. The selectivity ratio in data set [2] was determined as 44.4; in [4], 3.23.

For `COc1ccc(CNC(C)c2cc3c(cc2OC)OC(C)(C)C=C3)cc1` (centres undefined), the IC50 in the data set on Leishmania donovani was determined as 225 µM; in data set [1], 2.42 µM; with Leishmania tarentolae it was 9.8 µM; with Plasmodium falciparum, 0.93 µM; in the data set on L6, 14.9 µM; in the data set with Trypanosoma cruzi, 33.1 µM. Besides, the selectivity ratio in data set [2] was determined as 16; in data set [3], 0.07; in [4] it was 6.13.

As to `COc1cc2c(cc1C(C)NC(=O)/C=C/c1ccccc1)C=CC(C)(C)O2` (centres undefined), the IC50 was 26.3 µM with Leishmania donovani; 35.9 µM in data set [1]; 1.78 µM with Leishmania tarentolae; 107 µM in the data set on L6; 23.1 µM with Trypanosoma cruzi. For the same molecule, the selectivity ratio in data set [3] was determined as 4.1; in data set [4] it was 2.99.

For the molecule `COc1cc2c(cc1C(C)NC(=O)Cc1ccccc1)C=CC(C)(C)O2` (centres undefined), the concentration for half-maximal inhibition (IC50) is 53.8 µM with Leishmania donovani; 103 µM in data set [1]; 7.69 µM in the data set on Leishmania tarentolae; 31 µM with Plasmodium falciparum; 86.5 µM in the data set with L6; 44.7 µM with Trypanosoma cruzi. Further, the figures for the selectivity ratio in [2], in [3] and in data set [4] were 2.79, 1.6 and 0.83, respectively.

Take `COc1cc2c(cc1C(C)N(C)CCCc1ccccc1)C=CC(C)(C)O2` (centres undefined): the half-maximal inhibitory concentration (IC50) came out at 84.3 µM in the data set with Leishmania donovani; 3.17 µM in data set [1]; 9.01 µM in the data set on Leishmania tarentolae; 1.24 µM with Plasmodium falciparum; 16.3 µM in the data set with L6; 9.17 µM in the data set with Trypanosoma cruzi. The selectivity ratio in data set [2] came to 13.5; in data set [3] it was 0.19; in [4], 5.12.

Regarding `COc1cc2c(cc1C(C)N1CCOCC1)C=CC(C)(C)O2` (centres undefined), the IC50 with Leishmania donovani was found to be 148 µM; in [1] it was 96.2 µM; with Leishmania tarentolae, 12.4 µM; in the data set with Plasmodium falciparum, 9.92 µM; in the data set on L6 it was 157 µM; in the data set on Trypanosoma cruzi, 110 µM. For the same molecule, the selectivity ratio in data set [2] was 15.9; in data set [3], 1.06; in data set [4] it was 1.63.

Consider `COc1cc2c(cc1C(C)NC(=O)c1ccccc1)C=CC(C)(C)O2` (centres undefined), for which the IC50 was 26.3 µM in the data set on Leishmania donovani; 23.4 µM in data set [1]; 8.61 µM with Leishmania tarentolae; 11.5 µM in the data set on Plasmodium falciparum; 34.8 µM with L6; 36.8 µM in the data set on Trypanosoma cruzi. The results for the selectivity ratio in data set [2], in data set [3] and in data set [4] were 3.01, 1.3 and 1.45, respectively.

In the case of `COc1cc2c(cc1C(C)NCc1ccccc1)C=CC(C)(C)O2` (centres undefined), the half-maximal inhibitory concentration (IC50) in the data set with Leishmania donovani was 159 µM; in data set [1], 2.38 µM; in the data set on Leishmania tarentolae, 2.4 µM; in the data set on Plasmodium falciparum, 0.64 µM; with L6, 21 µM; in the data set on Trypanosoma cruzi, 33.9 µM. Besides, the results for the selectivity ratio in data set [2], in [3] and in data set [4] were 32.8, 0.13 and 8.83, respectively.

For the molecule `COc1cc2c(cc1C(C)NCCCc1ccccc1)CCC(C)(C)O2` (centres undefined), the IC50 in data set [1] was 2.27 µM; with Leishmania tarentolae, 129 µM; with Plasmodium falciparum, 2.13 µM; in the data set with L6, 2.63 µM; with Trypanosoma cruzi it was 5.35 µM. Moreover, the selectivity ratio in data set [2] stood at 1.23; in data set [4], 1.15.

`COc1cc2c(cc1C(C)NCCc1ccccc1)CCC(C)(C)O2` (centres undefined): the IC50 was 1.73 µM in the data set with Leishmania donovani; 4.15 µM in data set [1]; 126 µM in the data set with Leishmania tarentolae; 2.49 µM in the data set on Plasmodium falciparum; 14.5 µM with L6; 12.1 µM with Trypanosoma cruzi. Moreover, the selectivity ratio in data set [2] was found to be 5.8; in data set [3], 8.4; in data set [4] it was 3.48.

With `COc1cc2c(cc1C(C)OCc1ccccc1)C=CC(C)(C)O2` (centres undefined), the half-maximal inhibitory concentration (IC50) in the data set with Leishmania donovani was 21.2 µM; in [1], 76.1 µM; with Leishmania tarentolae, 1.53 µM; in the data set on Plasmodium falciparum, 9.48 µM; with L6 it was 43.9 µM; in the data set on Trypanosoma cruzi, 45 µM. Further, the selectivity ratio in data set [2] was determined as 4.64; in data set [3], 2.1; in data set [4], 0.58.

Take `COc1cc2c(cc1C(C)NCCc1ccccc1)C=CC(C)(C)O2` (centres undefined): the IC50 with Leishmania donovani amounted to 127 µM; in data set [1] it was 2.22 µM; in the data set with Leishmania tarentolae it was 1.04 µM; in the data set on Plasmodium falciparum, 2.42 µM; in the data set on L6 it was 15.4 µM; with Trypanosoma cruzi it was 9.1 µM. Further, the figures for the selectivity ratio in data set [2], in data set [3] and in data set [4] were 6.34, 0.12 and 6.93, respectively.

With `CCN(CC)CCCC(C)NC(C)c1cc2c(cc1OC)OC(C)(C)C=C2` (centres undefined), the IC50 was found to be 1.86 µM in [1]; 3.24 µM in the data set on Leishmania tarentolae; 2.39 µM with Plasmodium falciparum; 41.9 µM with L6; 35.5 µM with Trypanosoma cruzi. The figures for the selectivity ratio in [2] and in [4] were 17.5 and 22.5, respectively.

Regarding `COc1cc2c(cc1C(C)OCCc1ccccc1)C=CC(C)(C)O2` (centres undefined), the concentration for half-maximal inhibition (IC50) stood at 63.5 µM in the data set with Leishmania donovani; 180 µM in data set [1]; 1.17 µM in the data set on Leishmania tarentolae; 59.9 µM in the data set on Plasmodium falciparum; 123 µM in the data set with L6; 56.7 µM with Trypanosoma cruzi. The values for the selectivity ratio in data set [2], in data set [3] and in data set [4] were 2.08, 1.9 and 0.69, respectively.

For `COc1cc2c(cc1C(C)NCc1ccccc1)CCC(C)(C)O2` (centres undefined), the concentration for half-maximal inhibition (IC50) is 3.7 µM in the data set with Leishmania donovani; 4.98 µM in data set [1]; 270 µM in the data set with Leishmania tarentolae; 1.51 µM with Plasmodium falciparum; 15.3 µM in the data set with L6; 13.3 µM in the data set with Trypanosoma cruzi. The figures for the selectivity ratio in data set [2], in [3] and in [4] were 10.1, 4.1 and 3.08, respectively.

With `COc1cc2c(cc1C(C)NCC1CCCCC1)C=CC(C)(C)O2` (centres undefined), the IC50 with Leishmania donovani was determined as 139 µM; in [1] it was 2.16 µM; in the data set with Leishmania tarentolae it was 0.65 µM; in the data set with Plasmodium falciparum, 2.46 µM; in the data set on L6 it was 14.5 µM; in the data set with Trypanosoma cruzi, 12.9 µM. Also, the selectivity ratio is 5.88 in data set [2], 0.1 in data set [3] and 6.69 in data set [4].

As to `COc1cc2c(cc1C(C)N1CCCC1)C=CC(C)(C)O2` (centres undefined), the IC50 was 270 µM in the data set on Leishmania donovani; 41.1 µM in data set [1]; 18.6 µM in the data set with Leishmania tarentolae; 16.4 µM in the data set with Plasmodium falciparum; 177 µM in the data set with L6; 68.2 µM in the data set on Trypanosoma cruzi. Further, the selectivity ratio in [2] stood at 10.8; in data set [3], 0.66; in [4], 4.31.
